Measured values from ChEMBL document CHEMBL3244309, “Structure-activity relationships of aminoalkyl and -aryl glycosides having insulin-like activity” (1978).

Assays:
Type in all cases: functional
[1] = Insulin-like activity in albino CD rat fat cells assessed as stimulation of oxidation of [14C]glucose to 14CO2 at 100 ug/ml after 2 hrs by scintillation counting analysis relative to insulin
[2] = Insulin-like activity in albino CD rat fat cells assessed as stimulation of oxidation of [14C]glucose to 14CO2 at 50 ug/ml after 2 hrs by scintillation counting analysis relative to insulin
[3] = Insulin-like activity in albino CD rat fat cells assessed as stimulation of oxidation of [14C]glucose to 14CO2 at 750 ug/ml after 2 hrs by scintillation counting analysis relative to insulin
Rattus norvegicus [4] = experiment: In vivo insulin-like activity in rat diaphragm muscle assessed as stimulation of glycogenolysis by measuring conversion of [14C]glucose to [14C]glycogen at 500 mg/kg, ip after 2 hrs; conditions: route intraperitoneal, in the assay text read “glycogenesis” for “glycogenolysis”
Method in brief: (§1)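 Overnight-fasted female rats (140–150 g) given one ip injection of saccharide neutralized to pH 7.5 with 0.1 N HCl, together with [14C]glucose (2 μCi/rat), in physiological saline. Controls received the same solution without saccharide or insulin; insulin reference was 200 mU/kg. After 2 h, 14C incorporated per gram of tissue was measured: diaphragm glycogen and omental adipose total lipids. Mean of five animals, % above control.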

Rattus norvegicus [5] = experiment: In vivo insulin-like activity in rat omental adipose tissue assessed as stimulation of lipogenesis by measuring conversion of [14C]glucose to [14C]lipids at 500 mg/kg, ip after 2 hrs; conditions: route intraperitoneal; method in brief: as §1

SMILES | Activity [1] [%] | other results
N[C@@H]1O[C@H](CO)[C@@H](O)[C@H](O)[C@@H]1O | 0 | –
NCCCCCCS[C@H]1O[C@H](CO)[C@@H](O)[C@H](O)[C@@H]1O[C@H]1O[C@H](CO)[C@@H](O)[C@H](O)[C@@H]1O | 21.6 | –
NCCCCCCSC1O[C@H]([C@H](O)CO)[C@H](O)[C@@H]1O (some centres not stated) | – | Activity [2]: 93.6%
C[C@H]1O[C@H](SCCCCCCN)[C@@H](O)[C@@H](O)[C@@H]1O | 0 | –
NCCCCCCS[C@H]1O[C@H](CO)[C@@H](O[C@H]2O[C@H](CO)[C@@H](O)[C@H](O)[C@@H]2O)[C@H](O)[C@@H]1O | 37.3 | –
CNC(=O)NC[C@H]1O[C@@H](SCCCCCCN)[C@@H](O)[C@@H](O)[C@@H]1O | – | Activity [2]: 129%
CSCCCCCCN | 24.8 | –
NCCCCCCSCC(O)CO (configuration not stated) | 6.9 | –
O=C([O-])CCCCCS[C@H]1O[C@H](CO)[C@@H](O)[C@H](O)[C@@H]1O.[Na+] | 0 | –
Nc1ccc(O[C@H]2O[C@H](CO)[C@@H](O)[C@H](O)[C@@H]2O)cc1 | 2.9 | Activity [3]: 23.9%
NCCCCCCS[C@@H]1O[C@H](CO)[C@@H](O)[C@H](O)[C@H]1O | 43.8 | –
NCCCCCCS | 15.5 | –
NCCCCCCSC[C@@H](O)[C@@H](O)[C@H](O)[C@H](O)CO | – | Activity [2]: 0%
NC[C@H]1O[C@H](CO)[C@@H](O)[C@H](O)[C@@H]1O | 0 | –
NCCCCCCC(=O)NCCCCCCS[C@H]1O[C@H](CO)[C@@H](O)[C@H](O)[C@@H]1O | 47.1 | –
NCCCCCCS[C@H]1O[C@H](COC(N)=O)[C@@H](O)[C@H](O)[C@@H]1O | 102.9 | –
NCc1ccc(O[C@H]2O[C@H](CO)[C@@H](O)[C@H](O)[C@@H]2O)cc1 | 6.4 | –
NCCCCCCS[C@@H]1O[C@H](CO)[C@@H](O)[C@H](O)[C@@H]1O[C@H]1O[C@H](CO)[C@@H](O)[C@H](O)[C@@H]1O | 0 | –
NCCCCCCS[C@@H]1O[C@H](CO)[C@H](O)[C@H](O)[C@H]1O | 68.8 | –
NCCCCCCS[C@@H]1O[C@H](CO)[C@H](O)[C@@H](O)[C@@H]1O | 75.2 | –
CN(C)CCCCCCS[C@H]1O[C@H](CO)[C@@H](O)[C@H](O)[C@@H]1O | 0 | –
CNCCCCCCS[C@H]1O[C@H](CO)[C@@H](O)[C@H](O)[C@@H]1O | 0 | –
CCCCCCCS[C@H]1O[C@H](CO)[C@@H](O)[C@H](O)[C@@H]1O | 0 | –
NCCCCCCS[C@H]1O[C@H](CO)[C@H](O)[C@@H](O)[C@@H]1O | 63.7 | –

SMILES | Activity [1] [%] | other results
NCCCCCCS[C@H]1O[C@H](CO)[C@@H](O)[C@H](O)[C@@H]1O | 40.8 | Activity [2]: 132.4%
NCCCCS[C@H]1O[C@H](CO)[C@@H](O)[C@H](O)[C@@H]1O | 0 | –
NCCCCCCS(=O)(=O)[C@H]1O[C@H](CO)[C@@H](O)[C@H](O)[C@@H]1O | 33.3 | –
NCCCCCCCS[C@H]1O[C@H](CO)[C@@H](O)[C@H](O)[C@@H]1O | 14.8 | –
NCc1ccc(CS[C@H]2O[C@H](CO)[C@@H](O)[C@H](O)[C@@H]2O)cc1 | 9.2 | –
NCCCCCCC(=O)N[C@@H]1O[C@H](CO)[C@@H](O)[C@H](O)[C@@H]1O | 20.5 | –
NCCCCCCS[C@H]1O[C@H](CO)[C@H](O)[C@H](O)[C@@H]1O | – | Activity [2]: 109.9%
NCCCCCCO[C@@H]1O[C@H](CO)[C@@H](O)[C@H](O)[C@H]1O | 23.3 | –
NCCCCCCCCS[C@H]1O[C@H](CO)[C@@H](O)[C@H](O)[C@@H]1O | 0 | –
NCCCCCCO[C@H]1O[C@H](CO)[C@@H](O)[C@H](O)[C@@H]1O | 23.3 | –
NCCCCCCS[C@H]1O[C@H](CO[C@H]2O[C@H](CO)[C@@H](O)[C@H](O)[C@@H]2O)[C@@H](O)[C@H](O)[C@@H]1O | 21.6 | –
COC[C@H]1O[C@H](SCCCCCCN)[C@@H](O)[C@@H](O)[C@@H]1O | 37.5 | –
C[N+](C)(C)CCCCCCS[C@H]1O[C@H](CO)[C@@H](O)[C@H](O)[C@@H]1O.[I-] | 0 | –
NCCCCCCCC(=O)N[C@@H]1O[C@H](CO)[C@@H](O)[C@H](O)[C@@H]1O | 22.4 | –
NCCCCCCS[C@H]1O[C@H](CO)[C@@H](O)[C@H](O[C@H]2O[C@H](CO)[C@@H](O)[C@H](O)[C@@H]2O)[C@@H]1O | 15.7 | –
NCCCCCC(=O)N[C@@H]1O[C@H](CO)[C@@H](O)[C@H](O)[C@@H]1O | 2.6 | –
NCc1ccccc1O[C@H]1O[C@H](CO)[C@@H](O)[C@H](O)[C@@H]1O | 0 | –
CC(=O)N[C@@H]1[C@@H](O)[C@H](O)[C@@H](CO)O[C@H]1SCCCCCCN | 36.3 | –
NCCCCCCS[C@H]1O[C@H](CO)[C@@H](OC(N)=O)[C@H](O)[C@@H]1O | 64.2 | –
NCCCCCCS[C@@H]1O[C@H](CO)[C@@H](O)[C@H](O)[C@@H]1O | 80 | Activity (Rattus norvegicus [4]): 74%; Activity [2]: 109.7%; Activity (Rattus norvegicus [5]): 86%
NCCS[C@H]1O[C@H](CO)[C@@H](O)[C@H](O)[C@@H]1O | 0 | –
Nc1ccc(CS[C@H]2O[C@H](CO)[C@@H](O)[C@H](O)[C@@H]2O)cc1 | 0 | –
NCCCCCS[C@H]1O[C@H](CO)[C@@H](O)[C@H](O)[C@@H]1O | 6.1 | –
